Results on twelve compounds are retold here after ChEMBL document CHEMBL1144993, “Imidazoline binding sites (IBS) profile modulation: key role of the bridge in determining I1-IBS or I2-IBS selectivity within a series of 2-phenoxymethylimidazoline analogues” (J Med Chem, 2003).

Test [1] can be described thus: Relative binding to imidazoline I2 and imidazoline I1 binding sites ([…]).
Test [2] can be described thus: Relative binding to imidazoline I1 and imidazoline I2 binding sites ([…]).
In test [3] the target is T1, Adrenergic receptor alpha-2 (Rattus norvegicus, UniProt P22086+P19328+P22909).
T1 sequence (P22086 whole entry): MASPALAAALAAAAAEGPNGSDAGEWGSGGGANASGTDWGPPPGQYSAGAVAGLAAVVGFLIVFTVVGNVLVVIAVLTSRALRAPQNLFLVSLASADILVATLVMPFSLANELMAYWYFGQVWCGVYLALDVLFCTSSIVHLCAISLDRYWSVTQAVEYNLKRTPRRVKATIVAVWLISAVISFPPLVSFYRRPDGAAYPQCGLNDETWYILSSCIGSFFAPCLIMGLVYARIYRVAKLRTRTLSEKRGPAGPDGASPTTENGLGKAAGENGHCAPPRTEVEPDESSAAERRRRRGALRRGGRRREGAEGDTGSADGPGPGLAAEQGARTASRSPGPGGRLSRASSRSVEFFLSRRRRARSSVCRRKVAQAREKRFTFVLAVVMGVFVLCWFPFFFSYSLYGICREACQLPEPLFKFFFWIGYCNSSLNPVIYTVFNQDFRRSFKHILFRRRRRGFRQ
T1 sequence (P19328 whole entry): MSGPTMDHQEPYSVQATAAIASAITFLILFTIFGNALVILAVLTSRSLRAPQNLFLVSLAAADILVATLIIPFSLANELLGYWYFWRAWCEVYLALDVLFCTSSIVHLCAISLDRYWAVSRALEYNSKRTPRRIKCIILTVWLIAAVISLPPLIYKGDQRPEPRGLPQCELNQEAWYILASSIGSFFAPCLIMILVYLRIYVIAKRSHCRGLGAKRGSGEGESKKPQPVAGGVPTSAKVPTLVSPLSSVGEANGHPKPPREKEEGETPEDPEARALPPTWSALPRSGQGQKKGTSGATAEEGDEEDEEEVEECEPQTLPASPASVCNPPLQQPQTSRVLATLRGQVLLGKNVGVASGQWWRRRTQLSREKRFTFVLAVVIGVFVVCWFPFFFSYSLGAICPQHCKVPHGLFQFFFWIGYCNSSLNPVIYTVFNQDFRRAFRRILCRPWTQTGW
T1 sequence (P22909 whole entry): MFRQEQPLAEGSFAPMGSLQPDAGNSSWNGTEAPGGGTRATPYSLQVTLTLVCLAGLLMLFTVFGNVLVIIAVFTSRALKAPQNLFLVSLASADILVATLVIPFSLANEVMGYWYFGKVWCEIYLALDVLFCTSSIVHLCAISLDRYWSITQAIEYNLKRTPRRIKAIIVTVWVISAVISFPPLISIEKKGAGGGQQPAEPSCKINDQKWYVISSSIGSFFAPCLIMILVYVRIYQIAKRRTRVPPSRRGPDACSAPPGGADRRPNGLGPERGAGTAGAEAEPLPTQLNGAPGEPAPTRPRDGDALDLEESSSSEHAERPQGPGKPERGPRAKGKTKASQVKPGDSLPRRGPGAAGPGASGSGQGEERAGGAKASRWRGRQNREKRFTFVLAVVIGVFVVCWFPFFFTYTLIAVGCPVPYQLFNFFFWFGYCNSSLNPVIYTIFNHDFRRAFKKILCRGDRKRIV
The test is described as follows: Displacement of [3H]clonidine from rat cortex membrane Alpha-2 adrenergic receptors. In outline:
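Rat cerebral cortex membranes (200 μg protein) incubated with 5 nM [3H]-clonidine and 10–12 competitor concentrations in 50 mM Tris-HCl pH 7.4, 45 min at 25 °C. Nonspecific binding with 10 μM phentolamine. GF/B filtration, scintillation counting, triplicate points.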
A general note: Loss of bound radioactivity is the signal in a displacement assay; it reports binding, not function.

Test [4] can be described thus: Relative binding to imidazoline I1 and alpha-2 adrenergic receptors ([…]).
Test [5] is described as follows: Relative binding to imidazoline I2 and alpha-2 adrenergic receptors ([…]).
Test [6] has as its target Imidazoline I2 binding site (Oryctolagus cuniculus). The test is described as follows: Displacement of [3H]idazoxan from imidazoline receptor I-2 of rabbit kidney membranes.
Test [7] can be described thus: Displacement of [125I]p-iodoclonidine from imidazoline receptor I-1 in rat pheochromocytoma cells.
Test [8] has as its system Oryctolagus cuniculus. In words: Heart rate during 15 minute pretreatment with intracisternal compound administration. In kind it is functional. In outline: (§1)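 Male normotensive Zika rabbits (2.5–3.5 kg), pentobarbitone 40 mg/kg iv anesthesia, 38 °C, tracheotomized, pancuronium 1 mg/kg iv, ventilated. Test drug given intracisternally as 0.2 mL after equal CSF removal, total 300 μg/kg; vehicle group 100 μL saline ic. Clonidine 10 μg/kg iv 15 min later. MAP = diastolic + 1/3 pulse pressure; HR from pressure signal. Mean ± SEM, n = 4–5; repeated-measures ANOVA.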

In test [9] the test system is Oryctolagus cuniculus. The test is described as follows: Mean arterial pressure following 15 minute pretreatment with intracisternal compound administration and 10 ug/kg iv clonidine. Type of test: functional, Artery. In outline: as §1
Test [10] deals with Oryctolagus cuniculus. In words: Mean arterial pressure during 15 minute pretreatment with intracisternal compound administration. Type of test: functional, Artery. In outline: as §1
Test [11] deals with Oryctolagus cuniculus. The test is described as follows: Heart rate following 15 minute pretreatment with intracisternal compound administration and 10 ug/kg iv clonidine. In kind it is functional. In outline:
as §1

For the compound `c1ccc(CCC2=NCCN2)cc1` [PHENYZOLINE], the Ratio in test [1] was determined as 1480; in test [2], 0.0007; in test [4], 0.54; in test [5], 794. For the same compound, the “Log Ki” value in test [3] is -5.7; in test [6] it was -8.6.
Regarding `c1ccc([C@H]2C[C@@H]2C2=NCCN2)cc1`, the “Log Ki” value in test [7] is listed as -7.93.
For `CC(CC1=NCCN1)c1ccccc1` (stereo not given), the “Log Ki” value was -5.93 in test [3] and -6.91 in [6].
`C[C@@H](CC1=NCCN1)c1ccccc1`: the “Log Ki” value was -5.8 in [3] and -7 in [6].
With `CC(Cc1ccccc1)C1=NCCN1` (stereo not given), in test [3], the “Log Ki” value was -5.45. Also, the Heart rate in test [8] came to 363 beats min-1; in test [11], 355 beats min-1. For the same compound, the values for the MAP in test [9] and in test [10] were 91 mmHg and 99 mmHg, respectively.
Turning to `C[C@@H](Cc1ccccc1)C1=NCCN1`, the “Log Ki” value in test [3] is given as -5.3.
The same measure, in the same setting: the value for `C[C@H](Cc1ccccc1)C1=NCCN1` was -5.4.
`C(=C\c1ccccc1)/C1=NCCN1`: the Ratio in test [1] came out at 10; in test [2], 0.1; in test [4], 741; in test [5] it was 7410.
In the case of `c1ccc([C@@H]2C[C@H]2C2=NCCN2)cc1`, in [7], the “Log Ki” value is -6.46.
For `c1ccc(C2CC2C2=NCCN2)cc1` (stereo not given), the “Log Ki” value in [7] was -7.76.
Take `CC(Oc1ccccc1)C1=NCCN1` (stereo not given): the Ratio came to 0.11 in test [1], 8.71 in test [2], 0.32 in test [4] and 0.04 in test [5].
On to `C[C@H](CC1=NCCN1)c1ccccc1`, for which the “Log Ki” value in test [3] was -5.9; in test [6], -5.6.
